This is an account of results in ChEMBL document CHEMBL4373710, “DNA Structural Alteration Leading to Antibacterial Properties of 6-Nitroquinoxaline Derivatives” (J Med Chem, 2019).

Data set [1] has as its system Staphylococcus aureus. Kind of data set: Antibacterial activity against Staphylococcus aureus MTCC737 measured after 6 hrs by broth microdilution assay. It is filed as functional. The note with it: MTCC737, 6 h. In short, it runs like this:
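Broth microdilution per CLSI; 5×10^5 cfu/mL bacteria in LB broth; compounds from DMSO stocks, final DMSO under 0.6%, with DMSO control. Plates incubated at the strain's recommended growth temperature and time; growth read as OD600.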
For orientation: Dilution methods test growth across graded concentrations, often in twofold steps.

Data set [2] relates to HEK293. Kind of data set: Cytotoxicity against HEK293 cells measured after 24 hrs by MTT assay. It is filed as cell-based. The settings on record: Homo sapiens, HEK293, 24 h. In short, it runs like this: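 HEK 293 cells, 4000/well, seeded overnight in DMEM + 10% FBS at 37°C in CO2; compound dose series for 24 h (final DMSO <0.5%, DMSO-only control). MTT at 1 mg/mL final for 3 h, formazan dissolved in DMSO, absorbance 595 nm; IC50 from triplicate OD data.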

The test system of data set [3] is HEK293. Kind of data set: Induction of morphological changes in HEK293 cells at 5 uM by propidium iodide staining based assay. It is filed as cell-based. The settings on record: human, hek293, 5 µM.
Data set [4] in a line: Binding affinity to pCDNA 3.1 (unknown origin) assessed as DNA unwinding effect at 2:1 to 4:1 compound to DNA ratio measured after 16 hrs by EtBr staining agarose gel shift assay. In short, it runs like this:
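pcDNA3.1 plasmid was grown in E. coli DH5α and used at 40 µM in 50 mM NaP, pH 7, with 10 mM NaCl. Mixed with compound at set [compound]:[DNA bp] ratios and held 16 h at 37 °C. Run on 1% agarose at 50 V for about 3 h, then stained with EtBr (1 µg/mL) for 5 min.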

Data set [5] concerns DNA. The data set is described as follows: Binding affinity to Staphylococcus aureus DNA assessed as induction of structural changes by EtBr staining based agarose gel shift assay. The format is nucleic-acid assay. The procedure, abridged:
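S. aureus genomic DNA incubated with compound at stated [compound]:[DNA bp] ratios, 16 h at 37 °C, in NaP buffer pH 7 with 10 mM NaCl. Run on agarose gel, stained with EtBr (1 µg/mL) and classed as supercoiled, structurally altered or condensed.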

For data set [6], the system named is Poly(dA-dT)oligonucleotide. Kind of data set: Binding affinity to poly(dA-dT) DNA (unknown origin) assessed as appearance of induced CD up to 6:1 compound to DNA ratio by circular dichroism method. The format is nucleic-acid assay. In short, it runs like this: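 Poly(dA-dT)·poly(dA-dT) or poly(dG-dC)·poly(dG-dC) held at 10 µM. Titrated with compound from 20 to 60 µM and followed by circular dichroism for change in the B-DNA band and appearance of induced CD.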
(Circular dichroism is widely used to follow secondary structure.)

Data set [7] deals with DNA. The data set is described as follows: Binding affinity to DNA isolated from HEK293 cells assessed as change in B-DNA structure at 15 to 180 uM by circular dichroism method. The format is ADME, cell-free. The settings on record: human, hek293, 180 µM.
The subject of data set [8] is DNA. Kind of data set: Binding affinity to DNA isolated from HEK293 cells assessed as change in ellipticity at 262 nm at 15 to 180 uM by circular dichroism method. The format is ADME, cell-free. The note with it: human.
Data set [9] has as its system DNA. Kind of data set: Binding affinity to Escherichia coli pBR322 DNA assessed as DNA unwinding at 0.5:1 to 1.5:1 compound to DNA ratio by atomic force microscopic analysis. It is filed as nucleic-acid assay. The procedure, abridged:
(§1)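 Supercoiled pBR322 plasmid treated with compound at [compound]:[DNA bp] ratios of 0.5:1, 1:1, 1.5:1, 2:1 and 3:1. Imaged by atomic force microscopy, with DNA height measured and compared against untreated plasmid.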

Data set [10] has as its system DNA. The data set is described as follows: Binding affinity to Escherichia coli pBR322 DNA assessed as height of DNA at 0.5:1 to 3:1 compound to DNA ratio by atomic force microscopic analysis. It is filed as nucleic-acid assay. In short, it runs like this: as §1
The subject of data set [11] is DNA. Kind of data set: Binding affinity to Escherichia coli pBR322 DNA assessed as transition of local to global DNA at 2:1 to 3:1 compound to DNA ratio by atomic force microscopic analysis. The format is nucleic-acid assay. In short, it runs like this: as §1
Data set [12] has as its system DNA. Kind of data set: Inhibition of ethidium bromide binding to Staphylococcus aureus DNA by fluorescence assay. It is filed as nucleic-acid assay. The procedure, abridged:
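Fluorescence intercalator displacement: S. aureus genomic DNA 10 µM plus EtBr 5 µM in 10 mM NaP pH 7, 10 mM NaCl, 1% DMSO, at 25 and 37 °C; titrated with 2.5–100 µM compound. Excitation 480 nm, emission 520–700 nm, inner-filter corrected, triplicates; Stern–Volmer analysis, F0/F = 1 + Ksv[Q].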

For data set [13], the system named is DNA. The data set is described as follows: Inhibition of ethidium bromide binding to Staphylococcus aureus DNA at 37 degC by fluorescence assay. It is filed as nucleic-acid assay. In short, it runs like this:
(§2)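 S. aureus genomic DNA (10 µM) with EtBr (5 µM) in 10 mM NaP pH 7, 10 mM NaCl and 1% DMSO, at 25 and 37 °C. Titrated with compound from 2.5 to 100 µM. Excitation 480 nm, emission scanned 520–700 nm, corrected for inner filter. Stern–Volmer analysis, triplicates. Variants: pH 6–8, or NaCl raised to 50 and 200 mM.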

In data set [14] the test system is DNA. The data set is described as follows: Inhibition of ethidium bromide binding to Staphylococcus aureus DNA at pH 6 to 8 by fluorescence assay. The format is nucleic-acid assay. In short, it runs like this:
as §2

Data set [15] concerns DNA. The data set is described as follows: Inhibition of ethidium bromide binding to Staphylococcus aureus DNA in presence of 10 to 200 mM NaCl by fluorescence assay. It is filed as nucleic-acid assay. The procedure, abridged: as §2
Data set [16] has as its system DNA. Kind of data set: Binding affinity to Staphylococcus aureus DNA assessed as relaxation of DNA strand at 1:1 compound to DNA ratio by atomic force microscopic analysis. The format is nucleic-acid assay. The procedure, abridged:
(§3)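 Isolated S. aureus genomic DNA (2.8 Mbp) treated with compound at increasing [compound]:[DNA bp] ratios, up to 3:1. Imaged by atomic force microscopy against untreated DNA.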

Data set [17] deals with DNA. Kind of data set: Binding affinity to Staphylococcus aureus DNA assessed as DNA condensation at 3:1 compound to DNA ratio by atomic force microscopic analysis. The format is nucleic-acid assay. In short, it runs like this:
as §3

The subject of data set [18] is Staphylococcus aureus. Kind of data set: Inhibition of DNA synthesis in Staphylococcus aureus assessed as reduction in [3H]-thymidine incorporation at 3.5 to 5 uM measured after 30 mins by scintillation counting analysis. The format is functional, organism-based. In short, it runs like this:
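Log-phase S. aureus (10^5–10^6 CFU/mL) incubated with 3.5 or 5 µM, then pulsed 30 min with 3H-thymidine (1 µCi/well); cells harvested and counted by liquid scintillation. 5-fluorouracil (2 µM) as positive control.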
Background: Incorporation of labelled thymidine or its analogues reports DNA synthesis.

Data set [19] relates to HEK293. The data set is described as follows: Induction of DNA damage in HEK293 cells at 15 uM by TUNEL staining based confocal laser scanning fluorescence microscopic analysis. It is filed as cell-based. The note with it: human, hek293, 15 µM. In short, it runs like this: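 TUNEL in HEK 293 cells treated with 15 µM or 0.5% DMSO control; TdT incorporation of fluorescent nucleotides at strand-break 3′-OH ends, confocal imaging at 60X.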

In data set [20] the test system is Staphylococcus aureus. Kind of data set: Induction of morphological changes in Staphylococcus aureus assessed as unchanged population at 3.5 uM measured after 2 hrs by flow cytometric analysis (reference value: 90.4%). It is filed as functional.
The subject of data set [21] is Staphylococcus aureus. Kind of data set: Induction of morphological changes in Staphylococcus aureus assessed as increase in changed population measured after 2 hrs by flow cytometric analysis. It is filed as functional, organism-based.
In data set [22] the test system is Staphylococcus aureus. The data set is described as follows: Disruption of cell membrane in Staphylococcus aureus assessed as accumulation of propidium iodide negative cells at 5 uM by flow cytometric analysis (reference value: 98.2%). The format is functional.
The subject of data set [23] is Staphylococcus epidermidis. Kind of data set: Disruption of preformed biofilm in Staphylococcus epidermidis up to 4 times MIC measured after 12 hrs by crystal violet staining based light microscopic analysis. The format is functional, organism-based. The procedure, abridged: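 Planktonic cells washed off; 1% crystal violet 10 min, solubilised in 30% acetic acid, A550 read; wells also imaged at 20X by light microscopy.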

≈ marks a conversion by molar mass, not a printed value. Calls of active or inactive are those of the source. No cut-off for these calls is given here.

As for `CN(C)CCCNc1nc2cc([N+](=O)[O-])ccc2nc1NCc1ccc(C(F)(F)F)cc1`, it took 1.79 µg/mL (≈ 3.99 µM) to inhibit growth in data set [1] (MIC). Also, in data set [2], the IC50 (usually the concentration needed to halve the response being measured) was found to be 5.66 µg/mL (≈ 12.6 µM). The Activity entry is “Non-Toxic” in [3]; “Dose-dependent effect” in [5]; “Active” in data set [7]; “Active” in data set [8]; 0.32 to 1.3 nm in [10]; “Toxic” in data set [19]. For the same compound, the Activity is 86.3% in data set [20], “Dose-dependent effect” in [21] and 79% in data set [22]. Moreover, the result in data set [4], in data set [9], in [11], in data set [16], in data set [17] and in [23] was Active. The outcome in data set [6] was inactive. The inhibition result in [12] was “Dose-dependent effect”. For the same compound, the inhibition result in data set [13], in [14], in [15] and in [18] was “Active” in each case.
